The text below walks through data of ChEMBL document CHEMBL2417486, “Exploring natural product chemistry and biology with multicomponent reactions. 5. Discovery of a novel tubulin-targeting scaffold derived from the rigidin family of marine alkaloids” (J Med Chem, 2013).

In brackets after ≈: the same amount, converted by molar mass. Activity calls are given as the source filed them. The rule behind the calls is not given here.

The subject of one data set is A549. The data set is described as follows: Growth inhibition of human A549 cells after 48 hrs by MTT assay. To be noted: A549, 48 h. In kind it is functional.
Data set [1] in a line: Inhibition of bovine brain tubulin polymerization preincubated for 15 mins followed by GTP addition measured after 20 mins by turbidimetric analysis. Further details: species or system Bos taurus. The method, boiled down: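 Bovine brain tubulin at 10 µM (1.0 mg/mL) in 0.8 M monosodium glutamate (pH 6.6 in 2 M stock) was preincubated with varying compound concentrations for 15 min at 30 °C, then cooled to 0 °C. After addition of 0.4 mM GTP, samples were warmed to 30 °C and assembly followed by turbidity at 350 nm.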

Data set [2] has as its system HeLa. The data set is described as follows: Antimitotic activity in human HeLa cells assessed as disruption of mitotic microtubule organization at 10 to 100 nM after 3 hrs by Hoechst 33342 staining based inverted microscopic analysis. It counts as functional, cell-based. The method, boiled down:
(§1)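 HeLa cells grown in EMEM with 10% FBS, sodium pyruvate and sodium bicarbonate; treated 3 h with compound (DMSO stock prediluted in medium) or 0.1% DMSO carrier. Fixed in methanol at -20°C for 30 min, blocked in 3% BSA/PBS 1 h, mouse anti-tubulin plus rabbit anti-pericentrin overnight at 4 °C, Alexafluor secondaries, Hoechst 33342 for DNA; epifluorescence imaging with Apotome.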

Data set [3] in a line: Growth inhibition of human Hs683 cells after 48 hrs by MTT assay. To be noted: Hs 683, 48 h. It counts as functional. (In general: Formazan colour is commonly taken as a measure of viable cells.)
Data set [4] has as its system HeLa. The data set is described as follows: Antimitotic activity in human HeLa cells assessed as interphase microtubule organization at 1 to 10 nM after 3 hrs by Hoechst 33342 staining based inverted microscopic analysis. In kind it is functional, cell-based. The method, boiled down:
as §1

The next data set relates to SK-MEL-28. The data set is described as follows: Growth inhibition of human SK-MEL-28 cells after 48 hrs by MTT assay. To be noted: SK-MEL-28, 48 h. In kind it is functional.
For data set [5], the system named is HeLa. The data set is described as follows: Growth inhibition of human HeLa cells after 48 hrs by MTT assay. In kind it is functional. The method, boiled down:
(§2)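 Cells seeded at 4 × 10^3 per well, grown 24 h, then treated 48 h at 0.004–100 µM from 100 or 25 mM DMSO stocks. Controls were 0.1% DMSO and phenyl arsine oxide. MTT (5 mg/mL) added for 2 h, formazan dissolved in DMSO, A490 read. […] HeLa/MCF-7 in DMEM, MES-SA lines in RPMI-1640, all with 10% FBS.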

In a further data set the test system is B16-F10. The data set is described as follows: Growth inhibition of mouse B16F10 cells after 48 hrs by MTT assay. It counts as functional. To be noted: B16-F10, 48 h.
Data set [6] has as its target T1, Tubulin beta (Homo sapiens) (UniProt P68371+Q9H4B7+Q13509+P04350+Q3ZCM7+P07437+Q13885+Q9BVA1+Q9BUF5+A6NNZ2). The data set is described as follows: Inhibition of [3H] radiolabelled colchicine binding to tubulin beta (unknown origin) at 5 uM by DEAE-cellulose filter method. In kind it is protein assay.
Data set [7] is described as follows: Aqueous solubility of the compound by spectrophotometric analysis. In kind it is physicochemical. In short, it runs like this: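 Compound dispersed in ultrapure water at >0.5 mg/mL; supernatant centrifuged repeatedly until no pellet remained, then diluted 1:2 (solution:DMSO). Concentration read from absorbance at peak 335–336 nm against a calibration line made in 1:2 water/DMSO, and corrected for the DMSO dilution.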

The test system of data set [8] is HeLa. The data set is described as follows: Antimitotic activity in human HeLa cells assessed as effect on spindle length at 1 to 10 nM after 3 hrs by Hoechst 33342 staining based inverted microscopic analysis. In kind it is functional, cell-based. The method, boiled down: as §1
The target in data set [9] is T1, Tubulin beta (Homo sapiens). The data set is described as follows: Inhibition of [3H] radiolabelled colchicine binding to tubulin beta (unknown origin) at 1 uM by DEAE-cellulose filter method. It counts as protein assay.
Data set [10] deals with HeLa. The data set is described as follows: Antimitotic activity in human HeLa cells assessed as disruption of interphase microtubule organization at 10 to 100 nM after 3 hrs by Hoechst 33342 staining based inverted microscopic analysis. It counts as functional, cell-based. In short, it runs like this: as §1
Data set [11] is described as follows: Growth inhibition of human MES-SA cells after 48 hrs by MTT assay. It counts as functional. In short, it runs like this: as §2
The subject of data set [12] is HeLa. The data set is described as follows: Antimitotic activity in human HeLa cells assessed as mitotic microtubule organization at 1 to 10 nM after 3 hrs by Hoechst 33342 staining based inverted microscopic analysis. In kind it is functional, cell-based. The method, boiled down:
as §1

The nature of data set [13]: Growth inhibition of human doxorubicin-resistant MES-SA/Dx5 cells after 48 hrs by MTT assay. It counts as functional. To be noted: MES-SA/Dx5, 48 h. In short, it runs like this:
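Cells seeded at 4 × 10^3 per well, grown 24 h, then treated 48 h at 0.004–100 µM from 100 or 25 mM DMSO stocks. Controls were 0.1% DMSO and phenyl arsine oxide. MTT (5 mg/mL) added for 2 h, formazan dissolved in DMSO, A490 read.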

The nature of data set [14]: Growth inhibition of human U373 cells after 48 hrs by MTT assay. It counts as functional, U-373MG ATCC. To be noted: U373 MG.
Another data set deals with MCF7. The data set is described as follows: Growth inhibition of human MCF7 cells after 48 hrs by MTT assay. In kind it is functional. To be noted: MCF7, 48 h. In short, it runs like this:
as §2

Data set [15] is described as follows: Growth inhibition of human UM-SCC-10A cells after 48 hrs by MTT assay. In kind it is functional. To be noted: UMSCC-10A.
For data set [16], the system named is HeLa. The data set is described as follows: Cell cycle arrest in human HeLa cells assessed as accumulation at G2/M phase at 1 uM after 32 hrs using Vybrant Orange staining by flow cytometry relative to control. It counts as functional, cell-based. In short, it runs like this:
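HeLa cells at 70–80% confluence were seeded at 2 × 10^5 per well in DMEM/10% FBS with penicillin G and streptomycin, left to adhere overnight, then treated at 1 µM for 32 h (0.1% DMSO control). Washed, trypsinized, stained 30 min at 37 °C with 10 µM Vybrant Orange in medium, then analysed by flow cytometry for DNA content.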
A general note: Flow cytometry measures light scatter and fluorescence of single cells or particles in a stream.

The subject of a further data set is UMSCC22B. The data set is described as follows: Growth inhibition of human UM-SCC-22B cells after 48 hrs by MTT assay. It counts as functional.
A short description of data set [17]: Growth inhibition of human UM-SCC-22A cells after 48 hrs by MTT assay. In kind it is functional.
Data set [18] can be described thus: Growth inhibition of human UM-SCC-10B cells after 48 hrs by MTT assay. In kind it is functional.

Consider `O=C(c1ccccc1)c1[nH]c2[nH]cnc(=O)c2c1-c1ccccc1`, for which the GI50 with A549 is 10 nM; in data set [3], 10 nM; in the data set with SK-MEL-28 it was less than 10 nM; in the data set on HeLa [5] it was 35 nM; with B16-F10, 20 nM; in data set [11], 30 nM. Besides, the GI50 in [13] is 70 nM; in data set [14], less than 10 nM; in the data set on MCF7, 40 nM. This molecule also gave a half-maximal inhibitory concentration (IC50) in data set [1] of 1200 nM. The outcome in the data set with HeLa [2] and in the data set with HeLa [10] was Active. The result in the data set with HeLa [4], in the data set on HeLa [8] and in the data set on HeLa [12] was inactive. The inhibition came out at 88% in data set [6] and 58% in [9]. The same molecule showed a solubility in data set [7] of 10 µM (≈ 3.15 µg/mL).

With `O=C(c1ccccc1)c1[nH]c2[nH]cnc(=O)c2c1-c1cc(Br)cc(Br)c1`, the concentration for 50% growth inhibition (GI50) in the data set on A549 stood at 30 nM; in data set [3] it was 20 nM; in data set [15] it was 90 nM; in the data set on SK-MEL-28, 20 nM; in the data set with HeLa [5], 95 nM; with B16-F10 it was 50 nM. Further, the GI50 in the data set on UMSCC22B came out at 20 nM; in data set [17] it was 110 nM; in data set [11], 81 nM; in data set [13], 394 nM; in data set [14], 30 nM; in data set [18] it was 100 nM. Further, the concentration for 50% growth inhibition (GI50) with MCF7 was determined as 95 nM. Also, in data set [1], the midpoint of inhibition, the IC50, lay at 1600 nM. Further, the outcome in the data set with HeLa [2], in the data set with HeLa [16] and in the data set with HeLa [10] was Active. Further, the outcome in the data set with HeLa [4], with HeLa [8] and with HeLa [12] was inactive. For the same molecule, the inhibition in data set [6] turned out to be 71%. The concentration in solution in [7] (solubility) was 40 µM (≈ 18.9 µg/mL).

As a reminder, the GI50 is the concentration at which growth is held to half of that of the control. As usually defined, the IC50 is the concentration needed to halve the response being measured. A high value points to lower potency. What is called inhibition is the share of the control response that was lost under treatment. Broadly, the solubility is how much of the substance goes into solution per volume. Higher therefore signals much dissolved substance.
